KCNQ1 inh: inhibitors of human KCNQ1 channel, primary screen, cell-based, thallium flux, high-throughput | 310,000 compounds, 1.3% hits | B-score at 10 µM | Potassium voltage-gated channel subfamily KQT member 1 (Homo sapiens), P51787 | CHO-K1 KCNQ1, FluxOR thallium flux fluorescence; stronger effect = higher value | AID 2642, 2010;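 active means compounds whose thallium flux B-score, printed positive for inhibition, exceeds three library SD while starting fluorescence stays within three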;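 further: channel opened by potassium depolarization with thallium stimulus after 20 min compound exposure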
KCNQ1 pot: potentiators or activators of KCNQ1 channel, primary screen, cell-based, thallium flux, high-throughput | 310,000 compounds, 0.35% hits | Potassium voltage-gated channel subfamily KQT member 1 (Homo sapiens), P51787 | CHO-K1 KCNQ1, thallium flux FluxOR fluorescence; stronger effect = higher value | B-score at 10 µM | AID 2648, 2010;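 active means fluorescence ratio B-score, a plate-corrected score, at least three library SD, with initial intensity B-score within 5 SD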
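Test system: CHO-K1 cells stably expressing KCNQ1 / Medium: assay buffer / Also added: depolarizing K+/Tl+ stimulus, K2SO4 and Tl2SO4 each 12.5 mM in 5x stock / Incubation: 90 min dye loading and 20 min compound exposure, both at room temperature / Signal: thallium influx via FluxOR fluorescence, kinetic imaging / Evaluation: B score of baseline-normalized fluorescence ratio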
hERG rescue: hERG rescue from dofetilide block, primary screen, cell-based, CHO-hERG, FluxOR thallium flux, dofetilide IC70 | Voltage-gated inwardly rectifying potassium channel KCNH2 (Homo sapiens), Q12809 | dofetilide IC70 present | activation (rescue from dofetilide block), less the hit threshold, % at 10 µM | 310,000 compounds, 0.51% hits | AID 1511, 2009;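 active means activation above the mean of controls blocked by dofetilide plus 5 SD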;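 further: thallium influx through hERG after potassium depolarization seen as dye fluorescence rise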
KCNK9 inh: KCNK9 potassium channel inhibitors, primary screen, HEK293 cells, thallium flux; Potassium channel subfamily K member 9 (Homo sapiens), Q9NPC2; FluxOR thallium flux fluorescence; stronger effect = lower value; B-score at 10 µM; 310,000 compounds, 1.2% hits;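 active means ratio B-score over 3 SD below the library mean, with starting fluorescence within 5 SD of its mean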;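 further: negative B-score means less thallium flux so channel inhibition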
Target sequence (Q9NPC2 whole entry, looked up): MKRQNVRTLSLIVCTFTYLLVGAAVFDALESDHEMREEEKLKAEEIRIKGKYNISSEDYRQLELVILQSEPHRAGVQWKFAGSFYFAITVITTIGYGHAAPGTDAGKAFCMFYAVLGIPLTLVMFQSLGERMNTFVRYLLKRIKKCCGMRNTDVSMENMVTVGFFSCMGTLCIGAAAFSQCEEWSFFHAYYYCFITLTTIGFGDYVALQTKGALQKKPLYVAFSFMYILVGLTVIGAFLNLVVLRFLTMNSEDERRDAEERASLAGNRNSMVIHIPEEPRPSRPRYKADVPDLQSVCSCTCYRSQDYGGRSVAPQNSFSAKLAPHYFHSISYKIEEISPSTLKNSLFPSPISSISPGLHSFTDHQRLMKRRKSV
KCNK3 inh: human KCNK3 channel inhibitors, primary screen, CHO cells, FluxOR thallium flux, B-score; FluxOR fluorescence; stronger effect = lower value; 340,000 compounds, 0.84% hits; Potassium channel subfamily K member 3 (Homo sapiens), O14649; B-score at 10 µM;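 active means B-score under library mean minus 4 SD, starting fluorescence ratio at most library mean plus 5 SD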;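 further: more negative B-score means stronger inhibition of thallium flux through KCNK3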
Target sequence (O14649 whole entry, looked up): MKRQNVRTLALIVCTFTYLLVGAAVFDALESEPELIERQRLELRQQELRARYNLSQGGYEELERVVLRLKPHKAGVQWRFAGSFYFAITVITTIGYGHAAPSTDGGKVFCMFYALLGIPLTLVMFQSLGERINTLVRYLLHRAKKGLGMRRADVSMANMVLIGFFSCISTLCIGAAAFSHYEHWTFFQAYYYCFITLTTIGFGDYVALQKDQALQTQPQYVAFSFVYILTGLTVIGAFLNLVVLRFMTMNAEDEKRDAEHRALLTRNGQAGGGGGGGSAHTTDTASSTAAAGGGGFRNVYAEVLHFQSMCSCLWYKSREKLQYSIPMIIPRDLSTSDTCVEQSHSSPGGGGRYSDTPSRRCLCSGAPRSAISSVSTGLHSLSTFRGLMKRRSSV
Kir21 inh: inhibitors of mouse Kir2.1 inward-rectifier potassium channel | AID 1672, 2009 | B-score at 10 µM | Inward rectifier potassium channel 2 (Mus musculus), P35561 | HEK293-Kir2.1, FluxOR thallium flux fluorescence; stronger effect = lower value | 310,000 compounds, 0.85% hits;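 active means fluorescence ratio B-score at or below minus 3 SD of library scores, with starting-brightness B-score within 2 SD, cut at about -4.2 in these data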;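 further: channel flux triggered by added potassium and thallium sulfate stimulus; B-score of peak minus minimum fluorescence over baseline after thallium stimulus; more negative B-score means stronger Kir2.1 block with less thallium influx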
KCNK9 inh conf: KCNK9 potassium channel inhibitors, confirmation, HEK293 cells, thallium flux, duplicate. shares compounds with KCNK9 inh. FluxOR thallium flux fluorescence. inhibition, % at 10 µM. 4,900 compounds, 43% hits;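 active means thallium signal inhibited by more than 5 SD of the compound-free buffer control wells, on both duplicate plates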
Kir21 sel: mouse Kir2.1 channel inhibition, confirmation, selectivity assay for KCNK9 modulator project, cell-based, HEK293, thallium flux; shares compounds with KCNK9 inh; Kir2.1 cells, FluxOR thallium flux fluorescence; inhibition, % at 10 µM; 4,900 compounds, 4% hits; AID 492993, 2010;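 active means thallium signal drop more than 5 SD beyond the mean of the no-compound control wells, seen in both duplicate plates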;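 further: signal is fluorescence rise after thallium addition divided by baseline fluorescence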
HEK293 Tl ctr: thallium flux in non-induced HEK293 cells, confirmation, counter-screen for KCNK9 inhibitor project, cell-based, second counter screen, non-induced KCNK9-HEK293; shares compounds with KCNK9 inh; FluxOR thallium flux; inhibition, % at 10 µM; 4,900 compounds, 40% hits;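 active means thallium signal drop beyond 5 SD of the untreated control mean, on both duplicate plates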
Of the large screens only hits and unclear results are named; the others gave an inactive call (follow-up assays come after a bar, where shown); ! = a repeat was not active. A selection: hits, their analogues and other compounds. The true share with any hit is near 3.7%.

COc1ccc(O)c(C(=O)c2cc(C(=O)NCCc3ccccc3)c(=O)n(CCc3ccccc3)c2)c1	none | KCNK9 inh conf inactive | Kir21 sel inactive | HEK293 Tl ctr inactive
Cc1cccc(NC(=O)CN2CCN(C(=O)c3cccc(-n4cnnn4)c3)CC2)c1C	none (no result: KCNQ1 inh, KCNQ1 pot, hERG rescue, KCNK9 inh, Kir21 inh)
CCOC(=O)C1(Cc2ccccc2C(F)(F)F)CCN(Cc2ccc(COC)o2)CC1	none | KCNK9 inh conf inactive | Kir21 sel inactive | HEK293 Tl ctr inactive
COc1ccc(OC)c(NC(=O)CSc2nc3[nH]c(=O)[nH]c(=O)c3s2)c1	none (no result: KCNQ1 inh, KCNQ1 pot, hERG rescue, KCNK9 inh, Kir21 inh)
COc1ccccc1CNC(=O)c1ccccc1OCc1ccc(F)cc1	KCNK9 inh -8.8, Kir21 inh -6.5 | KCNK9 inh conf 70% | Kir21 sel 39% | HEK293 Tl ctr 28%
Cc1ccc2c(c1)N(CCC(=O)NC1CCCCC1)C(=O)CO2	none | KCNK9 inh conf inactive | Kir21 sel inactive | HEK293 Tl ctr inactive
Cc1sc(NC(=O)CN2CCOCC2)c(C#N)c1C	none
COc1ccccc1-c1ccc(SCc2ccc(C)cc2)nn1	none | KCNK9 inh conf inactive | Kir21 sel inactive | HEK293 Tl ctr inactive
Cc1ccccc1OCc1nc2ccccc2c(=O)n1/N=C/c1cn[nH]c1-c1ccccc1	none
O=C(Cn1c2c(c(-c3ccccc3)cc1=O)CCCC2)N1CCCCCC1	none | KCNK9 inh conf inactive | Kir21 sel inactive | HEK293 Tl ctr 32%
C=CCNC(=O)NC(=O)COC(=O)/C(C#N)=C/c1cc(C)n(CCC(C)C)c1C	none
O=C(COc1ccccc1[N+](=O)[O-])Nc1ccc2oc(=O)ccc2c1	KCNK9 inh -9.63 | KCNK9 inh conf inactive | Kir21 sel inactive | HEK293 Tl ctr inactive
Cc1ccc(NC(=O)c2cccc(-n3cnnn3)c2)cc1Cl	none (no result: KCNQ1 inh, KCNQ1 pot, hERG rescue, KCNK9 inh, Kir21 inh)
CC(C)COP(=O)(OCC(C)C)C(O)c1ccc(N(C)C)cc1 (stereo not drawn)	none
C[C@@H](CSc1ccccc1)CN1CC[C@H](C(C)(C)C)CCC1=O	Kir21 inh -5.3 | KCNK9 inh conf inactive | Kir21 sel inactive | HEK293 Tl ctr inactive
Cc1ccc(C)c(N2CCN(C(=O)CCc3nc(-c4cccc(Cl)c4)no3)CC2)c1	none (no result: KCNQ1 inh, KCNQ1 pot, hERG rescue, KCNK9 inh, Kir21 inh)
Brc1ccccc1-c1nnc2sc(Cc3ccccc3)nn12	KCNK9 inh -15.1 | KCNK9 inh conf 35.5% | Kir21 sel inactive | HEK293 Tl ctr 26.5%
Nc1ccc(S(=O)(=O)NN=Cc2ccccc2[N+](=O)[O-])cc1	none (no result: KCNQ1 inh, KCNQ1 pot, hERG rescue, KCNK9 inh, Kir21 inh)
O=C1C2C3C=CC(C4CC34)C2C(=O)N1/N=C/c1ccc(-c2ccc(Cl)cc2[N+](=O)[O-])o1 (stereo not drawn)	none | KCNK9 inh conf inactive | Kir21 sel inactive | HEK293 Tl ctr inactive
O=C(/C=C/c1ccc(-c2ccccc2[N+](=O)[O-])o1)c1ccccc1	KCNK9 inh -8.48 | KCNK9 inh conf 40.5% | Kir21 sel inactive | HEK293 Tl ctr 28.5%
COc1ccc(/C=N/NC(=O)c2cccc(C(=O)N/N=C/c3ccc(OC)c(OC)c3)n2)cc1OC	none
O=C(CC1SC(N2CCCCC2)=NC1=O)Nc1cccc(C(=O)N2CCCC(C(F)(F)F)C2)c1 (stereo not drawn)	none (no result: KCNQ1 inh, KCNQ1 pot, hERG rescue, KCNK9 inh, Kir21 inh)
COc1ccc(/C=C2/Sc3ccc(C(=O)NCCCN4CCOCC4)cc3NC2=O)cc1OC	none
O=C(CN1CCN(c2ccccc2)CC1)N/N=C/c1cccc(F)c1	none
O=C(OCc1ccccc1)/C(=C(\O)c1ccccc1Br)c1ccc(-c2ccccc2)cn1	none
COc1ccccc1N1CCN(CCCCOc2cccc3ccccc23)CC1	none | KCNK9 inh conf inactive | Kir21 sel inactive | HEK293 Tl ctr inactive
Cc1ccc(-c2nn(C)c(=O)c3ccccc23)cc1CNC(=O)NC1CCCCC1	none
C#CCCOC(=O)N1C2=NC(C(=O)OC)=C(C(=O)OC)[C@@H]3N(Cc4ccccc4)c4ccccc4[C@]23C[C@H]1C(=O)OC	KCNK9 inh -9.5 | KCNK9 inh conf 51.0% | Kir21 sel inactive | HEK293 Tl ctr 33.5%
CCC(C)(C)c1ccc(OCCCC[n+]2cccc(C)c2)c(C(C)(C)CC)c1	KCNQ1 inh 10, KCNK9 inh -9.4, Kir21 inh -6.4 | KCNK9 inh conf 38% | Kir21 sel 66% | HEK293 Tl ctr 28%
Cc1ccc(C(c2nnnn2C2CCCC2)N2c3ccccc3CC2C)cc1 (stereo not drawn)	KCNQ1 inh 7, KCNK9 inh -10.8 | KCNK9 inh conf 70.5% | Kir21 sel inactive | HEK293 Tl ctr 49.5%
CCOC(=O)N1CCN(Cc2c(NC(=O)c3ccco3)sc(C)c2C)CC1	none
Cc1c(Cl)cccc1NC(=S)NC1CCN(Cc2ccccc2)CC1	none
CCCCCCCCCCOC(=O)Cn1c(COc2ccc(OC)cc2)[n+](C)c2ccccc21	KCNQ1 inh 10, KCNK9 inh -17, Kir21 inh -8.6 | KCNK9 inh conf 70% | Kir21 sel 75% | HEK293 Tl ctr 33%!
Cc1ccc(C)c(N(C)C(=O)c2cc3c(=O)[nH]c4ccc(C)cc4c3s2)c1	none
O=C(COc1ccccc1Cl)NCCNC(=O)c1ccco1	none
CCOC(=O)Cn1c(S(=O)(=O)Cc2cccc(F)c2)nc(-c2ccccc2)c1-c1ccccc1	KCNK9 inh -11 | KCNK9 inh conf 50% | Kir21 sel inactive | HEK293 Tl ctr 30%
COc1cc(/C=C(/C#N)C(=O)Nc2ccccc2)c(Br)cc1OCc1ccc(C(=O)O)cc1	none
Cc1nn(-c2cccc(Cl)c2)c(Cl)c1/C=N/NC(=O)c1cccs1	KCNK9 inh -10.5 | KCNK9 inh conf 60.0% | Kir21 sel inactive | HEK293 Tl ctr 31.0%
O=C(COC(=O)c1c2c(nc3ccccc13)/C(=C/c1cccc([N+](=O)[O-])c1)CCC2)NC1CCS(=O)(=O)C1 (stereo not drawn)	none
O=C(Nc1ccc(-c2nnc3n2CCCCC3)cc1)c1cc2ccccc2o1	none

From PubChem
